Measurements from different studies.
PIK3CA E545A: Phosphatidylinositol 4,5-bisphosphate 3-kinase catalytic subunit alpha isoform (PIK3CA, Homo sapiens, UniProt P42336, E545A)
PIK3CA: Phosphatidylinositol 4,5-bisphosphate 3-kinase catalytic subunit alpha isoform (PIK3CA, Homo sapiens, UniProt P42336)
PIK3CA E545K: Phosphatidylinositol 4,5-bisphosphate 3-kinase catalytic subunit alpha isoform (PIK3CA, Homo sapiens, UniProt P42336, E545K)
PIK3CA E542K: Phosphatidylinositol 4,5-bisphosphate 3-kinase catalytic subunit alpha isoform (PIK3CA, Homo sapiens, UniProt P42336, E542K)
PIK3CA H1047Y: Phosphatidylinositol 4,5-bisphosphate 3-kinase catalytic subunit alpha isoform (PIK3CA, Homo sapiens, UniProt P42336, H1047Y)
PIK3CA M1043I: Phosphatidylinositol 4,5-bisphosphate 3-kinase catalytic subunit alpha isoform (PIK3CA, Homo sapiens, UniProt P42336, M1043I)
PIK3CA Q546K: Phosphatidylinositol 4,5-bisphosphate 3-kinase catalytic subunit alpha isoform (PIK3CA, Homo sapiens, UniProt P42336, Q546K)
PIK3CA I800L: Phosphatidylinositol 4,5-bisphosphate 3-kinase catalytic subunit alpha isoform (PIK3CA, Homo sapiens, UniProt P42336, I800L)

CN(C)c1nccc(-c2cnn3ncccc23)n1
remaining binding (PIK3CA E545A; binding; 1 µM): 100%

Nc1ncc2c(n1)-c1c([nH]c3ccc(C#CC4CC4)cc13)CCCC2
remaining binding (PIK3CA E545A; binding, competition with immobilised ligand; 1 µM): 89%

O=C(c1ccc(Nc2nccc(-c3cc4ccccc4s3)n2)cc1)N1CCC(N2CCCC2)CC1
remaining binding (PIK3CA E545A; binding, competition with immobilised ligand; 1 µM): 100%

Cc1c(-c2ccccc2)oc2c(C(=O)OCCN3CCCCC3)cccc2c1=O
remaining binding (PIK3CA; cell-free assay, competition with immobilised ligand; 10 µM): 100%

C[C@@H](c1ccc(-n2cnc3c(N)ncnc32)cc1)N1CCc2nn(C)c(Cc3ccccc3)c2C1=O
remaining binding (PIK3CA E545K; binding, competition with immobilised ligand; 0.1 µM): 67%

CN1CCN(c2ccc(Nc3nccc(-c4cccc([N+](=O)[O-])c4)n3)cc2C(F)(F)F)CC1
remaining binding (PIK3CA E542K; binding; 10 µM): 36%

CNC(=O)[C@@H]1CC[C@@H](n2c(-c3ccc4cnccc4c3)nc3ccc(C(=O)NCc4cccc(C(N)=O)c4)cc32)C1
remaining binding (PIK3CA H1047Y; binding, competition with immobilised ligand; 1 µM): 100%

CN(C)c1nccc(-c2cnc3ncccn23)n1
remaining binding (PIK3CA H1047Y; binding; 1 µM): 50%

COc1ncc2cc3ccccc3nc2c1C#N
remaining binding (PIK3CA E542K; cell-free assay, competition with immobilised ligand; 5 µM): 100%

c1cncc(-c2cccc(Nc3nccc(NC4CCCCC4)n3)c2)c1
remaining binding (PIK3CA E542K; binding, competition with immobilised ligand; 10 µM): 88%

COc1cnc(Nc2cccc(S(N)(=O)=O)c2)nc1N1CCN(c2ccccc2)C(=O)C1
remaining binding (PIK3CA M1043I; binding, competition with immobilised ligand; 1 µM): 85%

O=C(NCCCN1CCOCC1)c1ccc(Nc2nccc(-c3cc4ccccc4s3)n2)cc1
remaining binding (PIK3CA Q546K; binding, competition with immobilised ligand; 1 µM): 81%

CN(C)c1ncc(F)c(-c2cnn3ncccc23)n1
remaining binding (PIK3CA H1047Y; binding; 1 µM): 100%

CN(c1ccnc(CNc2nc(Nc3ccc4c(c3)CC(=O)N4)ncc2C(F)(F)F)n1)S(C)(=O)=O
remaining binding (PIK3CA E545K; cell-free assay, competition with immobilised ligand; 1 µM): 100%

COc1ccnn2ncc(-c3ccnc(N(C)C)n3)c12
remaining binding (PIK3CA I800L; binding; 1 µM): 94%

CN1CCN(c2ccc(Nc3nccc(-c4ccccc4)n3)cc2C(F)(F)F)CC1
remaining binding (PIK3CA M1043I; binding; 10 µM): 92%

CS(=O)(=O)CCNCc1ccc(-c2ccc3ncnc(Nc4ccc(OCc5cccc(F)c5)c(Cl)c4)c3c2)o1
remaining binding (PIK3CA; cell-free assay, competition with immobilised ligand; 0.1 µM): 98%

CN(CCCC(F)(F)F)c1nccc(-c2cnn3ncccc23)n1
remaining binding (PIK3CA H1047Y; binding; 1 µM): 100%

C[C@H](c1cccc(C#N)c1)n1cc(Cl)cc(C(N)=O)c1=N
remaining binding (PIK3CA Q546K; cell-free assay, competition with immobilised ligand; 1 µM): 100%

C[C@H]1CCN(c2nccc(-c3cnn4ncccc34)n2)C1
remaining binding (Phosphatidylinositol 4,5-bisphosphate 3-kinase catalytic subunit alpha isoform (PIK3CA, Homo sapiens, UniProt P42336, H1047L); binding; 1 µM): 69%

COc1cnc(Nc2cccc(S(N)(=O)=O)c2)nc1N1CCN(c2ccccc2)CC1
remaining binding (PIK3CA I800L; binding, competition with immobilised ligand; 1 µM): 83%

O=C(c1ccc(Nc2ncc(Cl)c(-c3ccc(Cl)s3)n2)cc1)N1CCC(N2CCCC2)CC1
remaining binding (PIK3CA E545K; binding, competition with immobilised ligand; 1 µM): 70%

Cc1c(NC(=O)c2cc(C(N)=O)nc3cc(F)ccc23)c(C(F)(F)F)nn1Cc1ccc(C#N)cc1
remaining binding (PIK3CA H1047Y; cell-free assay, competition with immobilised ligand; 1 µM): 86%

O=C(NCC1CCOCC1)c1n[nH]cc1NC(=O)c1c(F)cccc1F
remaining binding (PIK3CA; binding, competition with immobilised ligand; 1 µM): 100%

Cn1nc(C(=O)NCc2ccc(C(=O)O)cc2)cc1-c1ccc2[nH]ccc2c1
remaining binding (PIK3CA Q546K; cell-free assay, competition with immobilised ligand; 0.1 µM): 76%

O=C(Nc1c[nH]nc1C(=O)NC1CCNCC1)c1cc(F)cc(F)c1
remaining binding (PIK3CA Q546K; binding, competition with immobilised ligand; 1 µM): 100%

O=C(NS(=O)(=O)c1ccc(NCC2CCOCC2)c([N+](=O)[O-])c1)c1ccc(N2CCN(Cc3ccc(C(F)(F)F)cc3-c3ccc(Cl)cc3)CC2)cc1Oc1cnc2[nH]ccc2c1
remaining binding (PIK3CA H1047Y; cell-free assay, competition with immobilised ligand; 1 µM): 67%

CC1CCCN1c1nccc(-c2cnn3ncccc23)n1 (stereo not drawn)
remaining binding (PIK3CA E545K; binding; 1 µM): 100%

C=CC(=O)N1CCC(C(=O)NCC(=O)N2CCN(c3nc(-c4cnc(N)nc4C(F)F)nc(N4CCOCC4)n3)CC2)CC1
remaining binding (PIK3CA Q546K; binding, competition with immobilised ligand; 1 µM): 0%

COc1cc(-c2cn(C3CCc4c(F)cccc4N(CC(F)(F)F)C3=O)nn2)ccc1-n1cnc(C)c1 (stereo not drawn)
remaining binding (PIK3CA E545K; cell-free assay, competition with immobilised ligand; 1 µM): 70%

O=C(NCCCN1CCOCC1)c1ccc(Nc2ncc(Cl)c(-c3ccc(Cl)s3)n2)cc1
remaining binding (PIK3CA M1043I; binding, competition with immobilised ligand; 1 µM): 100%

Cc1noc([C@H]2C[C@@H](c3ccc(C(F)(F)F)cc3)CN(C(=O)N3CCS(=O)(=O)C3)C2)n1
remaining binding (PIK3CA M1043I; cell-free assay, competition with immobilised ligand; 1 µM): 100%

O=C(c1ccc(Nc2ncc(Cl)c(-c3cc4ccccc4s3)n2)cc1)N1CCC(N2CCCC2)CC1
remaining binding (PIK3CA I800L; binding, competition with immobilised ligand; 1 µM): 97%

CCN1CCN(Cc2ccc(C(=O)Nc3ccc(C)c(Oc4ccc5c(c4)CC(=O)N5)c3)cc2C(F)(F)F)CC1
remaining binding (PIK3CA E542K; binding, competition with immobilised ligand; 1 µM): 100%

N[C@H]1CCN(c2nccc(-c3cnn4ncccc34)n2)C1
remaining binding (PIK3CA H1047Y; binding; 1 µM): 56%

O=C1CCc2cc(Nc3cc(OC4CCOCC4)c([N+](=O)[O-])cc3Cl)ccc2N1
remaining binding (Phosphatidylinositol 4,5-bisphosphate 3-kinase catalytic subunit alpha isoform (PIK3CA, Homo sapiens, UniProt P42336, C420R); cell-free assay, competition with immobilised ligand; 1 µM): 97%
